Assay results as given in ChEMBL document CHEMBL1142991, “Structure-activity relationship study to understand the estrogen receptor-dependent gene activation of aryl- and alkyl-substituted 1H-imidazoles” (J Med Chem, 2007).
The source made the active and inactive calls. The calls are words filed in the database; no cut-off is given here.

Tests used:
MCF7-2A [1] = assay: Activation of transcriptional activity at ERalpha expressed in MCF7-2a cells assessed as luciferase expression at 10 uM relative to estradiol; format: functional, cell-based, Homo sapiens; conditions: for EC50: Homo sapiens, MCF7-2A, in the assay text read “relative to estradiol” for “at 10 uM relative to estradiol”
Summary of the method: (§1)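 Reporter cells: MCF-7-2a (stable ERE_wtcluc) kept one week in DMEM with L-glutamine, antibiotics, dextran/charcoal-treated BCS (50 mL/L); seeded ~2.2 × 10⁵ cells/mL in six-well plates, compound added after 24 h at 10^-5 to 10^-10 M, 50 h incubation; lysed, luciferase luminescence read 10 s, normalized to Bradford protein; expressed as % of 10^-8 M estradiol; triplicate, single experiment.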

[2] = target: T1, Estrogen receptor (Bos taurus) (UniProt P49884); assay: Displacement of [3H]estradiol from calf ER alpha after 16 hrs relative to estradiol
T1 sequence (whole entry): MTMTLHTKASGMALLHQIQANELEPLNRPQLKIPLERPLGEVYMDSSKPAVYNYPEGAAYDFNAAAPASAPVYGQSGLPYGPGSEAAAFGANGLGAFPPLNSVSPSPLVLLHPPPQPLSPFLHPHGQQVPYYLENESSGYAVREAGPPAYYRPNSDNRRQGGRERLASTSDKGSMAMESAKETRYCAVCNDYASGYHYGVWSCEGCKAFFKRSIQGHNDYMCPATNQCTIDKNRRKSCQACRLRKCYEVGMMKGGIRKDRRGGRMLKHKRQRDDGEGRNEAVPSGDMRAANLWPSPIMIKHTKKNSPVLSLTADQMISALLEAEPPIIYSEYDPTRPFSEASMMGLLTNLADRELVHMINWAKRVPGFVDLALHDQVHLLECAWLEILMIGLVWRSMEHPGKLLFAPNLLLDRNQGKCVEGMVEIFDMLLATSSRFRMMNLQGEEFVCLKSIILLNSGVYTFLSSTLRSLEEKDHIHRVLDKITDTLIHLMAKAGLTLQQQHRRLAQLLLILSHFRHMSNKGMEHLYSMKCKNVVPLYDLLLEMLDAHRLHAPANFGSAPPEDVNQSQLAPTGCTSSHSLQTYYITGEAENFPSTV
Summary of the method: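 Calf uterine cytosol as receptor source, shaken with 17β-[³H]estradiol and competitor at 4 °C for 16 h; dextran-coated charcoal stop, centrifugation, supernatant radioactivity counted. Six competitor concentrations; % bound label plotted against log concentration, and the concentration giving 50% displacement taken for competitor and for unlabeled estradiol to give relative binding affinity.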

MCF7-2A [3] = assay: Activation of transcriptional activity at ERalpha expressed in MCF7-2a cells assessed as luciferase expression relative to estradiol; format: functional, cell-based; conditions: Homo sapiens; summary of the method: as §1
Homo sapiens = species: Homo sapiens; assay: Decrease in COX activity

SMILES	Activity (MCF7-2A [1])	RBA [2]	also measured
Oc1ccc(-c2nc(-c3ccc(O)cc3)n(-c3ccc(O)cc3)c2-c2ccccc2)cc1	100%	–	EC50 (MCF7-2A [1]): 350 nM
Cc1c(-c2ccc(O)cc2)nc(-c2ccc(O)cc2)n1-c1ccc(O)cc1	100%	–	EC50 (MCF7-2A [1]): 140 nM
CCc1c(-c2ccc(O)cc2)nc(-c2ccc(O)cc2)n1-c1ccc(O)cc1	140%	0.11%	EC50 (MCF7-2A [1]): 77 nM
CCc1c(-c2ccc(O)cc2)nc(-c2ccc(O)cc2Cl)n1-c1ccc(O)cc1	–	0.19%	EC50 (MCF7-2A [3]): 480 nM
Cc1c(-c2ccc(O)cc2Cl)nc(-c2ccc(O)cc2Cl)n1-c1ccc(O)cc1	–	0.11%	–
Oc1ccc(-c2cn(-c3ccc(O)cc3)c(-c3ccc(O)cc3Cl)n2)cc1	–	–	Activity (Homo sapiens): inactive
CCc1c(-c2ccc(O)cc2)nc(-c2ccc(O)cc2)n1-c1ccccc1	60%	–	–
CCc1c(-c2ccc(O)cc2)nc(-c2ccccc2)n1-c1ccc(O)cc1	90%	–	EC50 (MCF7-2A [3]): 61 nM
Oc1ccc(-n2cc(-c3ccc(O)cc3Cl)nc2-c2ccc(O)cc2Cl)cc1	–	0.09%	Activity (Homo sapiens): Active
Oc1ccc(-c2nc(-c3ccc(O)cc3Cl)cn2-c2ccc(O)cc2)cc1	–	–	Activity (Homo sapiens): Active
Oc1ccc(-c2nc(-c3ccc(O)cc3Cl)n(-c3ccc(O)cc3)c2-c2ccccc2)cc1	50%	–	–
Oc1ccc(-c2nc(-c3ccc(O)cc3Cl)c(-c3ccccc3)n2-c2ccc(O)cc2)cc1	40%	–	–
